# From the M2OR odorant receptor database
# Assays:
# Conditions in all cases: stereoisomer not certain
# UniProt Q924H8 = molecular target: T1, UniProt Q924H8
# T1 sequence (whole entry): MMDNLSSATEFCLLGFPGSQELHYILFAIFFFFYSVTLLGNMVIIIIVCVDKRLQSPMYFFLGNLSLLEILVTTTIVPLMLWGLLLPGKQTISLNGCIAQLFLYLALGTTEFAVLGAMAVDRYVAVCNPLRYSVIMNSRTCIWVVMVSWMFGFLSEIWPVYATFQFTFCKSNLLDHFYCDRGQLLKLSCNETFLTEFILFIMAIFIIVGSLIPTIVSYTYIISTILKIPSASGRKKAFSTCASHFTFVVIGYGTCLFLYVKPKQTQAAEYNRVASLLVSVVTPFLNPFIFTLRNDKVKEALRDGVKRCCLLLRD
# In short: (§1)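 Whether a receptor–molecule pair is responsive (active) rests on the original authors' judgment that its measured signal was statistically different from baseline. Pairs without that judgment are non-responsive (inactive). Sources used varied assay methods, commonly transient luciferase assays in mammalian cell lines.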
# UniProt Q920P2 = molecular target: T2, UniProt Q920P2
# T2 sequence (whole entry): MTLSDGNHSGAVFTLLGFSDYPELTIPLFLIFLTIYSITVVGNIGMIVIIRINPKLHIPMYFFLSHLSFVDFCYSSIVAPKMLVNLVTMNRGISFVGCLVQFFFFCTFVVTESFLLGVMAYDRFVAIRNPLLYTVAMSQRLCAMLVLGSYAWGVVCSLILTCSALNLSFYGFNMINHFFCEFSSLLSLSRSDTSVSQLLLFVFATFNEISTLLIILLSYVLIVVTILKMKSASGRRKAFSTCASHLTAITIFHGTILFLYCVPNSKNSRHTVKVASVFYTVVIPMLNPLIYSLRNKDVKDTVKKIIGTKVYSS
# In short: as §1
# UniProt Q9EPN9 = molecular target: T3, UniProt Q9EPN9
# T3 sequence (whole entry): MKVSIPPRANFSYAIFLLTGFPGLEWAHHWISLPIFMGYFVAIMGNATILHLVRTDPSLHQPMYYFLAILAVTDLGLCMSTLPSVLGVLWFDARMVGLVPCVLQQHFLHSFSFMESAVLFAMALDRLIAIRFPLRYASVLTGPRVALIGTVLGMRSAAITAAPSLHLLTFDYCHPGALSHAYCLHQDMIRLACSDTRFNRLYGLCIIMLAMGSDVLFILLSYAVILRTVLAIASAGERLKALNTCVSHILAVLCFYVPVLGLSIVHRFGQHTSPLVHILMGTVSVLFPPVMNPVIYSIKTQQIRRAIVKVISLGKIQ
# In short: as §1
# UniProt Q9R0K2 = molecular target: UniProt Q9R0K2
# In short: as §1
# UniProt Q9WU86 = molecular target: T4, UniProt Q9WU86
# T4 sequence (whole entry): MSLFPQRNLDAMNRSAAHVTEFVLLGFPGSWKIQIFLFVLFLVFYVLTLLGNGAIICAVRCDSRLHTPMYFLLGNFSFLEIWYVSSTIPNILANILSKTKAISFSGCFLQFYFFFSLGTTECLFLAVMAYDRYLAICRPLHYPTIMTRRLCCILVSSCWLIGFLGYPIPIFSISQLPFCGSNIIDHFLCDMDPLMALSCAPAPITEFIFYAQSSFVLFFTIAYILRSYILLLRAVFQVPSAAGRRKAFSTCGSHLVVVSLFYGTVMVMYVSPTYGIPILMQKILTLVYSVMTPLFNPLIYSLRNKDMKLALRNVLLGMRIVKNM
# In short: as §1
# UniProt Q9WVD9 = molecular target: UniProt Q9WVD9
# In short: as §1
# UniProt Q9WVN5 = molecular target: T5, UniProt Q9WVN5
# T5 sequence (whole entry): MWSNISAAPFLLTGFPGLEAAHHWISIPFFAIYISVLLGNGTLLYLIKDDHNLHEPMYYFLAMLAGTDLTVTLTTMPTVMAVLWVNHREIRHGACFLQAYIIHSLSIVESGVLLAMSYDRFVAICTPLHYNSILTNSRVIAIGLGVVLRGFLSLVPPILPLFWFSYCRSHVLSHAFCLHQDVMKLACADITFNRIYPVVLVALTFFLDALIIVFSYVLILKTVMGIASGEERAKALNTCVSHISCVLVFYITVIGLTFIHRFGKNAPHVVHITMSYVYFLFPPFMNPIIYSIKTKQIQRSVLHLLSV
# In short: as §1
# 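Further: active if original authors judged signal statistically different from baseline.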
# Chain of UniProt Q9WVD9 (Q9WVD9 as listed by the source): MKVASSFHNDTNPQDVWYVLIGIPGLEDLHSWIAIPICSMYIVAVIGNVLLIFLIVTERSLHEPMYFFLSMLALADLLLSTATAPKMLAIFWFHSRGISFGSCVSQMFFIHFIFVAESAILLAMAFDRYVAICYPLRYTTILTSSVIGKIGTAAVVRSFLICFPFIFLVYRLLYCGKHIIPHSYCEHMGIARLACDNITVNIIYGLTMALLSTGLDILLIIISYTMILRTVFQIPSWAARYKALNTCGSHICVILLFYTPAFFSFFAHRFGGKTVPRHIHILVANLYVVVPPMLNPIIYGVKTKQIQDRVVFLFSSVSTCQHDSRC
# Chain of UniProt Q9R0K2 (Q9R0K2 as listed by the source): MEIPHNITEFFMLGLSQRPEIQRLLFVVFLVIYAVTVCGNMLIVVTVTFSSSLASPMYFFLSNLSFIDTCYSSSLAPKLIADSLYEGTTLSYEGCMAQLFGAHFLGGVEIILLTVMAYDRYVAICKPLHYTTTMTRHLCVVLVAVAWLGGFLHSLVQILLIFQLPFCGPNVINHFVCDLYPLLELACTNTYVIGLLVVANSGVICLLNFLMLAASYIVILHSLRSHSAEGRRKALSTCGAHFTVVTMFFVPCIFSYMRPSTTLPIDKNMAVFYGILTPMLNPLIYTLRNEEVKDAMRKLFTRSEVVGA
structure (smiles),measurement,setting,value
CC1CC=CCCCCCCCCCC(=O)C1 (stereo unspecified),odorant receptor agonist call,UniProt Q924H8,active
Cc1ccc(OC(=O)C(C)C)cc1,odorant receptor agonist call,UniProt Q924H8,inactive
Cc1ccccc1OC(=O)C(C)C,odorant receptor agonist call,UniProt Q924H8,inactive
C=CC(=C)CCC=C(C)CCC=C(C)C,odorant receptor agonist call,UniProt Q924H8,inactive
CCCCCCCCCC=CC=O,odorant receptor agonist call,UniProt Q924H8,inactive
CCCCCOC(=O)CC,odorant receptor agonist call,UniProt Q924H8,inactive
C=C(C)C1CC=C(C)CC1 (stereo unspecified),odorant receptor agonist call,UniProt Q924H8,inactive
CCCCCCCCC=CC=O,odorant receptor agonist call,UniProt Q924H8,inactive
CC(=O)OC1(C)CCC23CC1C(C)(C)C2CCC3C (stereo unspecified),odorant receptor agonist call,UniProt Q924H8,active
CC(=O)C1(C)CC2=C(CCCC2(C)C)CC1C (stereo unspecified),odorant receptor agonist call,UniProt Q924H8,inactive
COc1nccnc1C,odorant receptor agonist call,UniProt Q924H8,inactive
CC(C)=C1CCC(C)CC1=O (stereo unspecified),odorant receptor agonist call,UniProt Q924H8,inactive
CCc1occc(=O)c1O,odorant receptor agonist call,UniProt Q924H8,inactive
Cc1ccc(C(C)C)c(O)c1,odorant receptor agonist call,UniProt Q924H8,inactive
CC(C)=CCCC(C)=CCO,odorant receptor agonist call,UniProt Q920P2,inactive
same,odorant receptor agonist call,UniProt Q924H8,inactive
same,odorant receptor agonist call,UniProt Q9EPN9,inactive
same,odorant receptor agonist call,UniProt Q9R0K2,active
same,odorant receptor agonist call,UniProt Q9WU86,inactive
same,odorant receptor agonist call,UniProt Q9WVD9,inactive
same,odorant receptor agonist call,UniProt Q9WVN5,inactive
c1ccccc1,odorant receptor agonist call,UniProt Q920P2,inactive
same,odorant receptor agonist call,UniProt Q924H8,inactive
same,odorant receptor agonist call,UniProt Q9EPN9,inactive
same,odorant receptor agonist call,UniProt Q9R0K2,inactive
same,odorant receptor agonist call,UniProt Q9WU86,inactive
same,odorant receptor agonist call,UniProt Q9WVD9,inactive
same,odorant receptor agonist call,UniProt Q9WVN5,inactive
CC=C(C)C=O,odorant receptor agonist call,UniProt Q924H8,inactive
Cc1c(C)c(C)c(C=O)c(C)c1C,odorant receptor agonist call,UniProt Q924H8,inactive
C=C1C2CCC(C2)C1(C)C (stereo unspecified),odorant receptor agonist call,UniProt Q924H8,inactive
COc1cc(C=O)cc(OC)c1O,odorant receptor agonist call,UniProt Q920P2,inactive
CC=CC(=O)C1=C(C)CCCC1(C)C,odorant receptor agonist call,UniProt Q924H8,inactive
CCOC(=O)C(C)CC (stereo unspecified),odorant receptor agonist call,UniProt Q924H8,inactive
CCSCC,odorant receptor agonist call,UniProt Q924H8,inactive
CCCCCCCCCCCO,odorant receptor agonist call,UniProt Q924H8,inactive
CCc1ccccc1O,odorant receptor agonist call,UniProt Q924H8,inactive
c1ccc2ncccc2c1,odorant receptor agonist call,UniProt Q924H8,inactive
CCc1ncc(C)nc1CC,odorant receptor agonist call,UniProt Q924H8,inactive
C=C(CC)CCCC(C)(C)O,odorant receptor agonist call,UniProt Q924H8,inactive
CC(C=O)Cc1ccc(C(C)(C)C)cc1 (stereo unspecified),odorant receptor agonist call,UniProt Q920P2,inactive
CCCCCCCCCCOC(C)=O,odorant receptor agonist call,UniProt Q924H8,inactive
CCCCCCC(C)O (stereo unspecified),odorant receptor agonist call,UniProt Q924H8,inactive
CCCCCCC(=O)OCCCC,odorant receptor agonist call,UniProt Q924H8,inactive
COc1cc(C(=O)O)ccc1O,odorant receptor agonist call,UniProt Q920P2,inactive
same,odorant receptor agonist call,UniProt Q924H8,inactive
same,odorant receptor agonist call,UniProt Q9EPN9,inactive
same,odorant receptor agonist call,UniProt Q9R0K2,inactive
same,odorant receptor agonist call,UniProt Q9WU86,inactive
same,odorant receptor agonist call,UniProt Q9WVD9,inactive
same,odorant receptor agonist call,UniProt Q9WVN5,inactive
